Sampled rows, rich in hits. Any-hit rate of the full collection: about 2.3%.
LGR2 inh – inhibitors of bursicon-induced LGR2 CRE-luciferase signal, primary screen, cell-based, HEK293, CRE-luciferase reporter, bursicon stimulation; 380,000 tested, 0.35% active; AID 720647, 2013; bursicon-stimulated, 4 h; Drosophila bursicon receptor LGR2 (rickets); inhibition, % at 9.99 µM;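 active means drop in luminescence signal, shown as inhibition above about 50% in the replicate tests, limit read from the data, passing the limit was not always enough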;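 further: agonist challenge used bursicon conditioned medium at about half maximal strength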
FN deposit inh – inhibitors of fibronectin matrix deposition, primary screen, AH1F cells, Alexa488-fibronectin fluorescence, plate reader; AH1F fibroblasts, overnight; inhibition, % at 12.6 µM; 350,000 tested, 0.086% active;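 active means mean inhibition across replicates of 30% or more, regardless of how many single replicates reach that level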;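 further: positive control wells lacked labelled fibronectin entirely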
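Assay system: AH1F fibroblast monolayer, labelled fibronectin deposition. Amount: 10000 cells per well. Also added: labelled fibronectin 24 nM. Compound: single-point pinned compound. Incubation: cell attachment 1 h, compound and FN exposure overnight. Detection: fluorescence after three HBSS washes, excitation 485 nm, emission 525 nm. Read-out: inhibition of fibronectin deposition signal.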
TROY signal inh – inhibitors of TROY-driven NF-kB signaling, primary screen, Q293 LMP1-TROYcd cells, NF-kB luciferase, uHTS; 360,000 tested, 0.98% active; Q293 LMP1-TROYcd NF-kB luciferase reporter, 4 h; inhibition, % at 10 µM;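 active means compounds whose plate-normalised and pattern-corrected inhibition of the luciferase reporter signal at the single screening dose is 50% or more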
Xi reactivation – activators of inactive X chromosome reactivation, primary screen, imaging, XiGFP fibroblasts, GFP high-content imaging, set 2 | XiGFP mouse fibroblasts, % GFP-positive cells imaging, 3 d; cells co-treated with 5-aza-dC sensitizer; scaled so ellipticine positive control = 100% | activation, % at 7.58 µM | 360,000 tested, 0.055% active | AID 743238, 2013;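 active means mean normalized replicate activation at least 10% and every replicate at or above 10%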;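 further: 0% = median of on-plate neutral control wells and 100% = ellipticine 6 µM median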
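System: 68-5-11 XiGFP fibroblast line | Buffer or medium: DMEM containing 5-aza-dC | Compound: Single point | Times: Compounds 3 days, fix/stain 15 min at room temperature | Benchmarks: Positive control ellipticine, 6 µM final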
EWS-Fli inh – EWS/Fli-driven NR0B1 reporter inhibitors, primary screen, A673 cells, NR0B1 luciferase, luminescence, MLPCN library; 350,000 tested, 0.67% active; inhibition, % at 12.6 µM; viability-normalised;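 active means mean inhibition of at least 50% after viability correction, with every replicate also passing that limit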;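 further: firefly luciferase signal divided by Alamar Blue viability fluorescence both relative to DMSO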
TWEAK-Fn14 inh – inhibitors of TWEAK-Fn14 signaling, primary screen, luciferase reporter cells, uHTS; TWEAK-stimulated Fn14 reporter cells, luciferase luminescence, 8 h; inhibition, % at 10 µM; 360,000 tested, 2% active; in the data active means inhibition above about 50%
Starred values were filed as active, the others as inactive.

How did Cc1noc(C)c1NC(=O)N(C)C[C@H]1Oc2ccc(NS(=O)(=O)c3c(C)noc3C)cc2C(=O)N([C@@H](C)CO)C[C@H]1C do in these assays?
LGR2 inh: 16; Xi reactivation: 0; EWS-Fli inh: -1

What do the screens show for `CC=Cc1ccc2n(c1=O)C[C@H]1[C@H](CO)[C@@H](C(=O)NCCC)[C@@H]2N1C(=O)c1ccccc1` (mixture of isomers)?
LGR2 inh: 14; Xi reactivation: 0; EWS-Fli inh: 4

What do the screens show for `CCc1cc2c(COC(=O)c3cccc(S(C)(=O)=O)c3)cc(=O)oc2cc1O`?
LGR2 inh: 1; FN deposit inh: 6; TROY signal inh: 33; Xi reactivation: 0; EWS-Fli inh: -2; TWEAK-Fn14 inh: 56*

How did COc1ccc(S(=O)(=O)N2c3ccccc3OCC2CC(=O)O)cc1 (stereo unspecified) do in these assays?
LGR2 inh: -8; FN deposit inh: -1; TROY signal inh: 6; Xi reactivation: 0; EWS-Fli inh: 8; TWEAK-Fn14 inh: -12

What do the screens show for `CCOC(=O)c1c(C)nc2c3ccccc3ccn12`?
FN deposit inh: -12; TROY signal inh: -88; TWEAK-Fn14 inh: 12

Results for COc1ccc2c3c(n(C)c2c1)[C@@H](CO)N(C(=O)Nc1ccc(F)cc1)CC31CN(S(=O)(=O)c2cccs2)C1 ?
LGR2 inh: 23; Xi reactivation: 1; EWS-Fli inh: 12

How did CCCNC(=O)N[C@H]1C=C[C@@H](CC(=O)NC2CCCCC2)O[C@@H]1CO do in these assays?
LGR2 inh: 19; FN deposit inh: -7; Xi reactivation: 0; EWS-Fli inh: 0

What do the screens show for `CO[C@@H]1CN(C)C(=O)c2ccc(NS(=O)(=O)c3cccc(C)c3)cc2OC[C@H](C)NC[C@@H]1C`?
LGR2 inh: -7; FN deposit inh: -4; Xi reactivation: -1; EWS-Fli inh: 3

What do the screens show for `O=[N+]([O-])CC(c1ccccc1)c1c[nH]c2ccccc12` (stereo unspecified)?
LGR2 inh: 6; FN deposit inh: 9; TROY signal inh: 5; Xi reactivation: 0; EWS-Fli inh: 37; TWEAK-Fn14 inh: 2

What do the screens show for `O=C(Cc1ccccn1)N1CC(=O)N2[C@H](C1)[C@@H](c1ccc(C#CC3CC3)cc1)[C@@H]2CO`?
LGR2 inh: 10; Xi reactivation: 0; EWS-Fli inh: 19

Results for Cc1sc2cc3c(c(C(=O)c4ccccc4)[n+]2c1C)-c1cccc2cccc-3c12 ?
LGR2 inh: 65*; FN deposit inh: -2; Xi reactivation: 0; EWS-Fli inh: 30

How did Cc1ccc(NC2=C(N3CCCCC3)C(=O)c3ccccc3C2=O)cc1 do in these assays?
LGR2 inh: -15; TROY signal inh: 27; TWEAK-Fn14 inh: 64*

How did c1ccc(-c2ncc3c(ccc4ccccc43)n2)cc1 do in these assays?
LGR2 inh: 81*; FN deposit inh: 0; TROY signal inh: 51*; Xi reactivation: 0; TWEAK-Fn14 inh: 84*

How did CC1CC(C)C(=O)C(C(CC2CC(=O)NC(=O)C2)OC(=O)CC(=O)c2ccccc2)C1 (stereo unspecified) do in these assays?
LGR2 inh: 82*; FN deposit inh: 6; TROY signal inh: 40; Xi reactivation: 0; EWS-Fli inh: 2; TWEAK-Fn14 inh: 51*

What do the screens show for `CN1CCN(c2ccc(NC(=O)c3ccco3)cc2Cl)CC1`?
LGR2 inh: 7; FN deposit inh: 1; TROY signal inh: 50*; Xi reactivation: 0; EWS-Fli inh: -26; TWEAK-Fn14 inh: 39

How did COc1ccc2cc3cc(C(=O)N4CCCCCC4)oc3nc2c1 do in these assays?
TROY signal inh: 27; TWEAK-Fn14 inh: 54*

How did COC(=O)C[C@H]1CC[C@H]2[C@@H](COc3ccc(NC(=O)c4ccccc4OC)cc3C(=O)N2C)O1 do in these assays?
LGR2 inh: -2; FN deposit inh: -17; Xi reactivation: 0; EWS-Fli inh: -10

Results for O=S(=O)(Nc1cc(Sc2ncn[nH]2)c(O)c2ccccc12)c1ccccc1 ?
LGR2 inh: 97*; FN deposit inh: 21; TROY signal inh: 62*; Xi reactivation: 1; EWS-Fli inh: 38; TWEAK-Fn14 inh: 95*

How did O=C(O)c1cccc(NC2=C(Cl)C(=O)c3ccccc3C2=O)c1 do in these assays?
LGR2 inh: 10; FN deposit inh: 11; TROY signal inh: 9; Xi reactivation: 2; EWS-Fli inh: 6; TWEAK-Fn14 inh: 60*

Results for CCOC(=O)c1c(NC(=O)c2nn(CC)cc2Br)sc2c1CCCCC2 ?
FN deposit inh: -1; TROY signal inh: -18; TWEAK-Fn14 inh: -13

Results for COc1cccc(NC(=O)N(C)C[C@@H]2Oc3ncc(C#Cc4ccc(F)cc4)cc3C(=O)N([C@H](C)CO)C[C@@H]2C)c1 ?
LGR2 inh: -7; FN deposit inh: 12; Xi reactivation: 0; EWS-Fli inh: 7

How did COc1ccc(C(=O)CN2C(=O)c3ccccc3S2(=O)=O)cc1Br do in these assays?
LGR2 inh: 37; TROY signal inh: 35; Xi reactivation: 0; TWEAK-Fn14 inh: 62*

What do the screens show for `CC1CCN(C2=NC(=O)/C(=C/c3ccccc3F)S2)CC1`?
LGR2 inh: 49; FN deposit inh: -12; TROY signal inh: 79*; Xi reactivation: 0; EWS-Fli inh: 19; TWEAK-Fn14 inh: 95*

What do the screens show for `COCC(=O)Nc1ccc2c(c1)C(=O)N(C)[C@H]1CC[C@H](CC(=O)NC3CCCC3)O[C@H]1CO2`?
LGR2 inh: -2; FN deposit inh: 0; Xi reactivation: 0; EWS-Fli inh: -9

Results for COCCn1cnc2c1c(=O)n(CC(=O)NC(=O)NC(C)(C)C)c(=O)n2Cc1ccccc1 ?
LGR2 inh: -13; FN deposit inh: -4; TROY signal inh: -3; Xi reactivation: 0; EWS-Fli inh: 0; TWEAK-Fn14 inh: 26

How did COc1ccc2[nH]c3c(NCCC4=CCCCC4)ncnc3c2c1 do in these assays?
LGR2 inh: 14; FN deposit inh: 11; TROY signal inh: 28; Xi reactivation: 0; EWS-Fli inh: -40; TWEAK-Fn14 inh: 79*

From PubChem
